This note sets out measurements from ChEMBL document CHEMBL1828626, “Thiazolyl N-benzyl-substituted acetamide derivatives: synthesis, Src kinase inhibitory and anticancer activities” (2011).

For experiment [1], the system named is CCRF-CEM. Put plainly: Antiproliferative activity against human CCRF-CEM cells at 10 uM after 72 hrs relative to control. Type of experiment: functional, cell-based. The gist of the method: (§1)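 BT-20 in EMEM or CCRF-CEM in RPMI, with 10% FBS, at 37 °C, 5% CO2. Seeded at 5000 cells/well and exposed 72 h after seeding to 10 μM agent, in triplicate. Readout is CellTiter 96 AQueous One, 1 h, A490. Growth is given as percent of untreated control after medium-blank subtraction.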

For experiment [2], the system named is BT-20. Put plainly: Antiproliferative activity against human BT20 cells at 10 uM after 72 hrs relative to control. It is filed as functional, cell-based. The gist of the method: as §1
Another experiment has as its system NIH3T3. Put plainly: Inhibition of constitutively active human c-SRC527F mutant-induced growth inhibition in mouse NIH3T3 cells after 3 days by MTT assay. Type of experiment: cell-based. The method, boiled down:
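NIH3T3 cells carrying constitutively active human c-Src527F were seeded at 4500 cells/well in DMEM/10% FBS and left overnight. They were then exposed for 3 days at 37 °C to a 5-point 2-fold dilution series (n = 3). Growth % = (T−T0)/(C−T0) × 100; GI50 taken from curves.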
Background: Tetrazolium dyes change colour on reduction, which living cells bring about.

The next experiment relates to HT-29. In words: Antiproliferative activity against c-Src overexpressing human HT-29 cells at 50 uM after 24 to 72 hrs relative to control. Type of experiment: functional. The method, boiled down: (§2)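 Cells cultured in EMEM (HT-29, BT-20) or RPMI (CCRF-CEM) with 10% FBS at 37 °C, 5% CO2. Seeded at 5000 cells/well and treated 72 h after seeding with 50 μM compound, in triplicate, for 24-72 h. CellTiter 96 AQueous One reagent added for 1 h; formazan A490. Survival is (treated − medium blank)/(untreated control − blank) × 100%.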

The subject of experiment [3] is CCRF-CEM. In words: Antiproliferative activity against human CCRF-CEM cells at 50 uM after 72 hrs relative to control. Type of experiment: functional. The gist of the method:
as §2

In a further experiment the test system is SYF. In words: Inhibition of constitutively active human c-Src527F mutant-induced growth inhibition in src, yes and fyn-deficient mouse SYF cells after 2 days by MTT assay. It is filed as cell-based. The gist of the method:
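SYF cells (Src/Yes/Fyn knockout) re-expressing c-Src527F were plated at 3500 cells/well in DMEM/10% FBS overnight. Compound was added as a 5-point 2-fold serial dilution in triplicate for 2 days at 37 °C, 5% CO2. GI50 comes from growth % = (T−T0)/(C−T0) × 100, with T0 from day-zero wells.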

Experiment [4] concerns BT-20. Put plainly: Antiproliferative activity against human BT20 cells at 50 uM after 72 hrs relative to control. Type of experiment: functional. The gist of the method:
as §2

SMILES strings stand for the structures. Calls of active or inactive are those of the source. The calls are words filed in the database; no cut-off is given here.

With `COc1cccc2c1C(=O)c1c(O)c3c(c(O)c1C2=O)C[C@@](O)(C(=O)CO)C[C@@H]3O[C@H]1C[C@H](N)[C@H](O)[C@H](C)O1`, the outcome with CCRF-CEM [1] and in the experiment on BT-20 [2] was Active.

As for `Cc1ccc(CNC(=O)Cc2csc(-c3ccc(OCCN4CCOCC4)cc3)n2)cc1`, the GI50 with NIH3T3 amounted to 4.76 µM; in the experiment with SYF, 7.23 µM. In addition, the Activity with HT-29 is 54%; in the experiment with CCRF-CEM [3] it was 61%.

`O=C(Cc1csc(-c2ccc(OCCN3CCOCC3)cc2)n1)NCc1ccc(Cl)c(Cl)c1`: the 50% growth inhibitory concentration (GI50) with NIH3T3 worked out at 12.3 µM; in the experiment with SYF, 12.5 µM. Besides, the results for the Activity in the experiment with HT-29 and in the experiment on CCRF-CEM [3] were 54% and 69%, respectively.

Turning to `O=C(Cc1ccc(-c2ccc(OCCN3CCOCC3)cc2)cn1)NCc1ccccc1`, the GI50 in the experiment on NIH3T3 was 0.023 µM; in the experiment with SYF, 0.039 µM.

As to `O=C(Cc1csc(-c2ccc(OCCN3CCOCC3)cc2)n1)NCc1ccc(F)cc1`, the figures for the GI50 with NIH3T3 and with SYF were 1.49 µM and 2.51 µM, respectively. Also, the Activity worked out at 54% in the experiment with HT-29 and 71% with CCRF-CEM [3].

With `O=C(Cc1csc(-c2ccc(OCCN3CCOCC3)cc2)n1)NCc1ccccc1Cl`, the GI50 with NIH3T3 came to 7.93 µM; in the experiment with SYF it was 13 µM. Moreover, the Activity in the experiment with BT-20 [4] and in the experiment with CCRF-CEM [3] was 30% in each case.

For `O=C(Cc1csc(-c2ccc(OCCN3CCOCC3)cc2)n1)NCc1ccccc1`, the GI50 with NIH3T3 was determined as 1.34 µM; with SYF, 2.3 µM. Also, the Activity with BT-20 [4] and in the experiment with CCRF-CEM [3] was 30% in each case.

As usually defined, the GI50 is the concentration giving 50% growth inhibition.
